Tests used:
Protease [1] = molecular target: Protease (Human immunodeficiency virus 1, UniProt Q9YQ12, I84V); test: (§1) Binding affinity to drug-resistant HIV-1 protease I84V mutant expressed in Escherichia coli TAP-106 cells assessed as inhibition constant using a EDANS/DABCYL FRET-peptide substrate preincubated for 1 hr followed by substrate addition measured after 1 hr by fluorogenic assay
Protease [2] = molecular target: Protease (Human immunodeficiency virus 1, UniProt Q9YQ12, A71V/I50V); test: Binding affinity to drug-resistant HIV-1 protease I50V/A71V mutant expressed in Escherichia coli TAP-106 cells assessed as inhibition constant using a EDANS/DABCYL FRET-peptide substrate preincubated for 1 hr followed by substrate addition measured after 1 hr by fluorogenic assay
Protease (Human immunodeficiency virus 1, UniProt Q9YQ12, A71V/I50V), sequence (Q9YQ12 entry or part of it A71V/I50V): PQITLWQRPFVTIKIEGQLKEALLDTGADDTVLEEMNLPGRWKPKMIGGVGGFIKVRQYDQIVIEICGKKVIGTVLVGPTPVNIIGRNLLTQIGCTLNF

TZM = test: Cytotoxicity against human TZM-bl cells incubated for 48 hrs by absorbance based assay; type: toxicity, cell-based
HEK-293T = test: (§2) Cytotoxicity against HEK293T cells incubated for 48 hrs by absorbance based assay; type: toxicity, cell-based; details: human, hek-293t, 48 h
[3] = as §1, with “I13V/G16E/V32I/L33F/K45I/M46I/V82F/I84V/A71V/L76V” for “I84V”; set-up: species or system Human immunodeficiency virus 1
in vitro = details: human
[4] = as §1, with “I13V/G16E/V32I/L33F/K45I/M46I/V82F/I84V/A71V/L76V/I54L” for “I84V”; set-up: species or system Human immunodeficiency virus 1
[5] = test system: Human immunodeficiency virus 1; test: Antiviral activity against wild-type HIV-1 NL4-3 infected in human TZM-bl cells using virus particles harvested from 18 hrs drug-treated HEK293T cells harboring viral transfection assessed as reduction in viral infection measured after 48 hrs in TZM-bl cells by luciferase based assay; type: functional, organism-based; details: Human immunodeficiency virus 1, NL4-3, TZM-bl
[6] = as §1, with “I13V/G16E/V32I/L33F/K45I/M46I/V82F/I84V” for “I84V”; set-up: species or system Human immunodeficiency virus 1
[7] = test system: Human immunodeficiency virus 1; test: Antiviral activity against drug-resistant HIV-1 harboring protease L10I/V11I/I13V/K14R/A22V/E35D/M36I/N37D/G48M/F53L/I54V/I62V/L63P/A71V/T74S/V82A/I84V/T91S/Q92K mutant infected in human TZM-bl cells using virus particles harvested from 24 hrs drug-treated human CEM cells infected with virus assessed as reduction in viral infection measured after 48 hrs in TZM-bl cells by Firefly luciferase based …; type: functional, organism-based; details: Human immunodeficiency virus 1, TZM-bl
[8] = test system: Human immunodeficiency virus 1; test: (§3) Antiviral activity against drug-resistant HIV-1 harboring protease L10F/V11I/I13V/V32I/L33F/K43T/M46L/I54L/A71V/V82I/I84V/L89M/T91S/Q92R mutant infected in human TZM-bl cells using virus particles harvested from 24 hrs drug-treated human CEM cells infected with virus assessed as reduction in viral infection measured after 48 hrs in TZM-bl cells by Firefly luciferase based assay; type: functional, organism-based; details: Human immunodeficiency virus 1, TZM-bl
Method in brief: (§4)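 Virus stocks grown by infecting 3 × 10^6 CEM cells with virus at 37 °C for 2–3 h, then RPMI with medium changes every 48 h until CPE. Infected CEM cells plated onto five-fold serial inhibitor dilutions in RPMI (top 100 μM).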

[9] = test system: Human immunodeficiency virus 1; test: as §3, with “L10F/I13V/L33F/K45R/M46I/I47V/I50V/F53L/I54L/I66F/A71V/T74A/L76S/V82I” for “L10F/V11I/I13V/V32I/L33F/K43T/M46L/I54L/A71V/V82I/I84V/L89M/T91S/Q92R”; type: functional, organism-based; details: Human immunodeficiency virus 1, TZM-bl; method in brief: as §4
[10] = test system: Human immunodeficiency virus 1; test: as §3, with “RT mutation/protease I13V/G16E/V32I/L33F/K45I/M46I/A71V/L76V/V82F/I84V” for “protease L10F/V11I/I13V/V32I/L33F/K43T/M46L/I54L/A71V/V82I/I84V/L89M/T91S/Q92R”; type: functional, organism-based; details: Human immunodeficiency virus 1, TZM-bl; method in brief: as §4
[11] = test system: Human immunodeficiency virus 1; test: Antiviral activity against DRV-resistant HIV-1 infected in human TZM-bl cells using virus particles harvested from 24 hrs drug-treated human CEM cells infected with virus assessed as reduction in viral infection measured after 48 hrs in TZM-bl cells by Firefly luciferase based assay; type: functional, organism-based; details: Human immunodeficiency virus 1, TZM-bl; method in brief: as §4
[12] = test system: Human immunodeficiency virus 1; test: as §3, with “L10F/I15V/M46I/I47V/I50V/F53L/A71V/V82I/I84V/L89T” for “L10F/V11I/I13V/V32I/L33F/K43T/M46L/I54L/A71V/V82I/I84V/L89M/T91S/Q92R”; type: functional, organism-based; details: Human immunodeficiency virus 1, TZM-bl; method in brief: as §4
[13] = test system: Human immunodeficiency virus 1; test: Antiviral activity against wild-type HIV-1 NL4-3 infected in human TZM-bl cells using virus particles harvested from 24 hrs drug-treated human CEM cells infected with virus assessed as reduction in viral infection measured after 48 hrs in TZM-bl cells by Firefly luciferase based assay; type: functional, organism-based; details: Human immunodeficiency virus 1, NL4-3, TZM-bl; method in brief: as §4
[14] = as §2; type: toxicity, cell-based, HEK-293T; details: human, HEK293T cells
[15] = test system: Human immunodeficiency virus 1; test: as §3, with “Gag mutation/protease I13V/G16E/V32I/L33F/K45I/M46I/A71V/L76V/V82F/I84V” for “protease L10F/V11I/I13V/V32I/L33F/K43T/M46L/I54L/A71V/V82I/I84V/L89M/T91S/Q92R”; type: functional, organism-based; details: Human immunodeficiency virus 1, TZM-bl; method in brief: as §4

Protease (Human immunodeficiency virus 1, UniProt Q9YQ12, I84V), sequence (Q9YQ12 entry or part of it I84V): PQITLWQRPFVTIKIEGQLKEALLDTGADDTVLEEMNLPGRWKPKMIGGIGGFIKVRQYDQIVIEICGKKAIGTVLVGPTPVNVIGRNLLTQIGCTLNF

| Compound | Ki (Protease [1]) [nM] | Ki (Protease [2]) [nM] | CC50 (TZM) [nM] | CC50 (HEK-293T) [nM] | Ki [3] [nM] | selectivity ratio (in vitro) | Ki [4] [nM] | EC50 [5] [nM] | Ki [6] [nM] | EC50 [7] [nM] | EC50 [8] [nM] | EC50 [9] [nM] | EC50 [10] [nM] | EC50 [11] [nM] | EC50 [12] [nM] | EC50 [13] [nM] | CC50 at 48 h [14] [nM] | EC50 [15] [nM] |
| --- | --- | --- | --- | --- | --- | --- | --- | --- | --- | --- | --- | --- | --- | --- | --- | --- | --- | --- |
| CCOP(=O)(COc1ccc(C[C@H](NC(=O)O[C@H]2CO[C@H]3OCC[C@H]32)[C@H](O)CN(C[C@@H](C)CC)S(=O)(=O)c2ccc3c(c2)OCO3)cc1)OCC | < 0.005 | < 0.005 | > 100000 | 31000 |  |  |  |  |  |  |  |  |  |  |  |  |  |  |
| CCOP(=O)(COc1ccc(C[C@H](NC(=O)O[C@H]2CO[C@H]3OCC[C@H]32)[C@H](O)CN(CC(C)C)S(=O)(=O)c2ccc3c(c2)OCO3)cc1)OCC | < 0.005 | < 0.005 | > 100000 | 68000 | 4.5 | 12 | 63.5 | 5.67 | 2.2 |  |  |  |  |  |  |  |  |  |
| CCOP(=O)(COc1ccc(C[C@H](NC(=O)O[C@H]2CO[C@H]3OCC[C@H]32)[C@H](O)CN(CC(C)C)S(=O)(=O)c2ccc(OC)cc2)cc1)OCC | < 0.005 | < 0.005 | > 100000 | 50000 | 2.1 | 4.24 | 3.6 | 11.8 | 0.56 |  |  |  |  |  |  |  |  |  |
| CC(C)CN(C[C@@H](O)[C@H](Cc1ccccc1)NC(=O)O[C@H]1CO[C@H]2OCC[C@H]21)S(=O)(=O)c1ccc(N)cc1 |  |  |  |  |  |  |  | 7.73 |  | 56 | 15800 | 12900 | 1460 | > 100000 | 1870 | 8 |  |  |
| CCOP(=O)(COc1ccc(C[C@H](NC(=O)O[C@H]2CO[C@H]3OCC[C@H]32)[C@H](O)CN(CC(CC)CC)S(=O)(=O)c2ccc3c(c2)OCO3)cc1)OCC | < 0.005 | < 0.005 | > 100000 | 21000 | 1.6 |  | 6.9 | 3.11 | 0.37 | < 10 |  |  |  |  |  | 3 |  |  |
| CCOP(=O)(COc1ccc(C[C@H](NC(=O)O[C@H]2CO[C@H]3OCC[C@H]32)[C@H](O)CN(C[C@@H](C)CC)S(=O)(=O)c2ccc(OC)cc2)cc1)OCC | < 0.005 | < 0.005 | 78000 | 33000 | 3.7 | 3.45 | 10.5 | 9.56 | 0.78 |  |  |  |  |  |  |  |  |  |
| CCOP(=O)(COc1ccc(C[C@H](NC(=O)O[C@H]2CO[C@H]3OCC[C@H]32)[C@H](O)CN(CC(CC)CC)S(=O)(=O)c2ccc(CO)cc2)cc1)OCC | < 0.005 | < 0.005 | > 100000 | 69000 | 32.1 | 4.06 | 81.2 | 17 | 2.2 |  |  |  |  |  |  |  |  |  |
| CCOP(=O)(COc1ccc(C[C@H](NC(=O)O[C@H]2CO[C@H]3OCC[C@H]32)[C@H](O)CN(C[C@@H](C)CC)S(=O)(=O)c2ccc(CO)cc2)cc1)OCC | < 0.005 | < 0.005 |  |  | 52.9 | > 3.66 | 103 | 27.3 | 4.98 |  |  |  |  |  |  |  | > 100000 |  |
| CCC(CC)CN(C[C@@H](O)[C@H](Cc1ccccc1)NC(=O)O[C@H]1CO[C@H]2OCC[C@H]21)S(=O)(=O)c1ccc2c(c1)OCO2 |  |  |  |  |  |  |  |  |  |  | 5770 | > 100000 |  | 780 | 6440 | 6 |  |  |
| CCOP(=O)(COc1ccc(C[C@H](NC(=O)O[C@H]2CO[C@H]3OCC[C@H]32)[C@H](O)CN(CC(CC)CC)S(=O)(=O)c2ccc(N)cc2)cc1)OCC | < 0.005 | < 0.005 | 96000 | 44000 | 51.6 | 2.75 | 106 | 16 | 4.71 |  |  |  |  |  |  |  |  |  |
| CCOP(=O)(COc1ccc(C[C@H](NC(=O)O[C@H]2CO[C@H]3OCC[C@H]32)[C@H](O)CN(C[C@@H](C)CC)S(=O)(=O)c2ccc3ncsc3c2)cc1)OCC | < 0.005 | < 0.005 | 53000 | 23000 | 1.2 | 2.32 | 9.03 | 9.93 | 1.8 |  |  |  |  |  |  |  |  |  |
| CCOP(=O)(COc1ccc(C[C@H](NC(=O)O[C@H]2CO[C@H]3OCC[C@H]32)[C@H](O)CN(CC(CC)CC)S(=O)(=O)c2ccc3ncsc3c2)cc1)OCC | < 0.005 | < 0.005 | 43000 | 22000 | 0.24 | 2.06 | 3.2 | 10.7 | 0.25 |  |  |  |  |  |  |  |  |  |
| CCOP(=O)(COc1ccc(C[C@H](NC(=O)O[C@H]2CO[C@H]3OCC[C@H]32)[C@H](O)CN(CC(CC)CC)S(=O)(=O)c2ccc(OC)cc2)cc1)OCC | < 0.005 | < 0.005 | 59000 | 22000 | 1.26 |  | 2.2 | 5.15 | 0.77 | < 10 |  |  | 85 |  |  | 5 |  | 38 |
| CCOP(=O)(COc1ccc(C[C@H](NC(=O)O[C@H]2CO[C@H]3OCC[C@H]32)[C@H](O)CN(C[C@@H](C)CC)S(=O)(=O)c2ccc(N)cc2)cc1)OCC | < 0.005 | < 0.005 | > 100000 | 92000 | 146 | 4.02 | 259 | 22.9 | 13.3 |  |  |  |  |  |  |  |  |  |
| CCOP(=O)(COc1ccc(C[C@H](NC(=O)O[C@H]2CO[C@H]3OCC[C@H]32)[C@H](O)CN(CC(C)C)S(=O)(=O)c2ccc3ncsc3c2)cc1)OCC | < 0.005 | < 0.005 | > 100000 | 45000 | 1.9 | 4.33 | 15 | 10.4 | 0.93 |  |  |  |  |  |  |  |  |  |
